Data taken from ChEMBL document CHEMBL5046283, “Design, Synthesis, and Biological Evaluation of the First Inhibitors of Oncogenic CHD1L” (J Med Chem, 2022).
pIC50: −log10 of the molar value. The source made the active and inactive calls. No cut-off for these calls is given here.

Experiments:
[1] = Cytotoxicty against CRC042 patient-derived tumor organoids assessed as reduction in cell viability incubated for 72 hrs by CellTiter Glo assay; type: functional; details: Homo sapiens, Neoplasm
Method in brief: (§1)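 Patient cells washed with PBS, digested with TrypLE and passed through a 100 μm strainer. Seeded at 5,000 cells/well with 2% Matrigel and left 72 h to self-assemble as organoids, then dosed for 72 h. CellTiter Glo 3D added 1:1, 45 min at room temperature with shaking, luminescence read. Normalised to 0.5% DMSO; triplicate experiments, technical n = 3.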

[2] = Inhibition of recombinant catalytic CHD1L (unknown origin) preincubated for 10 mins followed by ATP addition measured after 1 hr by plate reader analysis; design: species or system Homo sapiens
Method in brief: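 800 nM catalytic CHD1L and 200 nM mononucleosome preincubated with inhibitor for 10 min at 37 °C in 50 mM Tris pH 7.5, 50 mM NaCl, 5 mM MgCl2, 2 mM DTT, 5% glycerol. Reaction started with 10 μM ATP, 1 h at 37 °C. Phosphate sensor added (500 nM), fluorescence read at ex 430/em 450. No-enzyme background; normalised to DMSO; triplicate.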

SW-620 [3] = experiment: Cytotoxicity against human SW-620 tumor organoid assessed as reduction in cell viability incubated for 72 hrs by CellTiter Glo assay; type: functional, cell-based; details: SW-620, 72 h
[4] = Inhibition of CHD1L-mediated TCF transcription in human SW-620 M-phenotype cells incubated for 24 hrs by TOPflash luciferase reporter assay; type: cell-based; details: SW-620, 24 h
Method in brief: (§2)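 M-Phenotype cells seeded at 20,000 (SW620) or 10,000 (HCT116) cells/well and transiently transfected with TOPflash for 72 h. Treated for 24 h. Luminescence read with One-Glo after PBS wash, normalised to total protein by BCA on a parallel plate.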

[5] = Inhibition of CHD1L-mediated TCF transcription in human HCT-116 M-phenotype cells incubated for 24 hrs by TOPflash luciferase reporter assay; type: cell-based; details: HCT-116, 24 h; method in brief: as §2
SW-620 [6] = experiment: Cytotoxicity against human SW-620 M-phenotype tumor organoid assessed as reduction in cell viability incubated for 72 hrs by CellTiter Glo assay; type: functional, cell-based; details: SW-620, 72 h
Method in brief: (§3)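 Isolated M-Phenotype cells plated at 2,000 cells/well in ultra-low-attachment round-bottom wells, centrifuged to aggregate, then given 2% Matrigel final. Grown 72 h at 37 °C/5% CO2 to form organoids, then dosed for 72 h. CellTiter Glo 3D added 1:1, shaken 45 min at room temperature, luminescence read. Normalised to 0.5% DMSO vehicle; triplicate experiments, technical n = 3.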

HCT-116 [7] = experiment: Cytotoxicity against human HCT-116 M-phenotype tumor organoid assessed as reduction in cell viability incubated for 72 hrs by CellTiter Glo assay; type: functional, cell-based; details: HCT-116, 72 h; method in brief: as §3
[8] = Cytotoxicty against CRC102 patient-derived tumor organoid assessed as reduction in cell viability incubated for 72 hrs by CellTiter Glo assay; type: functional, tissue-based; details: Homo sapiens, Colon cancer organoid; method in brief: as §1
[9] = Induction of mesenchymal-epithelial transition in human SW-620 M-phenotype tumor organoid assessed as downregulation of vimentin expression by fluorescence analysis; type: functional, cell-based
Method in brief: (§4)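 M-Phenotype organoids carry a dual reporter (VimPro-GFP, EcadPro-RFP). Dose-response over a 72 h treatment; vimentin promoter activity read as GFP fluorescence by 3D high-content imaging and normalised. Duplicate experiments.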

[10] = Induction of mesenchymal-epithelial transition in human HCT-116 M-phenotype tumor organoid assessed as downregulation of vimentin expression by fluorescence analysis; type: functional, cell-based; method in brief: as §4
SW-620 [11] = experiment: Inhibition of cell stemness in human SW-620 M-phenotype cells assessed as reduction in colony formation; type: functional, cell-based
Method in brief: (§5)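 M-Phenotype cells plated at 200 (SW620) or 75 (HCT116) cells/well and treated continuously. Medium and drug replenished every three days over 7–10 days of growth. Colonies imaged by high-content imaging and counted. Duplicate experiments with triplicate technical replicates.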

HCT-116 [12] = experiment: Inhibition of cell stemness in human HCT-116 M-phenotype cells assessed as reduction in colony formation; type: functional, cell-based; method in brief: as §5
SW-620 [13] = experiment: Antitumor activity against human SW-620 cells xenografted in athymic nude mouse assessed as decrease in tumor volume at 75 to 125 mg/kg, po measured after 20 to 28 days by caliper method; type: functional, organism-based; details: dose 75-125 mg/kg, time 20-28 day
Method in brief: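 SW620 EMT dual-reporter M-Phenotype cells, 2 × 10^6 cells/100 μL in 1:1 Matrigel:RPMI 1640, injected subcutaneously into each flank of female athymic nude mice (8 weeks old). Randomised at day 5 to vehicle (10% DMSO, 90% PEG 400), 75 or 125 mg/kg. Oral gavage once daily, 5 days/week, for 28–31 days. Caliper tumour volume twice weekly by 4/3*[…]*(L/2)*(W/2)*(H/2).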

[14] = Toxicity in athymic nude mouse xenografted with human SW-620 cells assessed as change in body weight at 75 to 125 mg/kg, po measured after 28 days; type: organism-based; details: in vivo, dose 75-125 mg/kg, time 28 day
Method in brief: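 Female athymic nude mice (8 weeks old) bearing subcutaneous SW620 EMT dual-reporter M-Phenotype flank xenografts. Dosed by oral gavage at 75 or 125 mg/kg, or vehicle (10% DMSO, 90% PEG 400), once daily, 5 days/week, for 28–31 days. Body weight recorded twice weekly.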

| Structure (SMILES) | pIC50 [1] | pIC50 [2] | pIC50 (SW-620 [3]) | pIC50 [4] | pIC50 [5] | pIC50 (SW-620 [6]) | pIC50 (HCT-116 [7]) | pIC50 [8] | pIC50 [9] | pIC50 [10] | pIC50 (SW-620 [11]) | pIC50 (HCT-116 [12]) | Activity (SW-620 [13]) | Activity [14] |
| --- | --- | --- | --- | --- | --- | --- | --- | --- | --- | --- | --- | --- | --- | --- |
| Cc1cc(Nc2ccc(NC(=O)Cc3c(C)[nH]c4ccccc34)cc2)nc(N2CCCC2)n1 | 5.40 | 4.80 | 5.80 | 5.19 | 5.16 | 5.64 | 5.66 | 4.96 | 5.77 | 5.57 | 5.80 | 6.05 |  |  |
| Cc1cc(Nc2ccc(NC(=O)Cc3c[nH]c4cc(Cl)ccc34)cc2)nc(N2CCCC2)n1 | 5.47 | 4.92 | 5.85 | 5.02 | 5.38 | 5.70 | 5.64 | 5.09 | 5.74 | 5.60 | 6.30 | 6.40 |  |  |
| Cc1cc(Nc2ccc(NC(=O)Cc3cc(Br)cs3)cc2)nc(N2CCCC2)n1 | 5.38 | 5.48 | 5.59 | 4.92 | 5.06 | 5.59 | 5.37 | 5.08 | 5.48 | 5.30 | 5.80 | 6.10 | Active | Non-Toxic |
| Cc1cc(Nc2ccc(NC(=O)Cc3cccc4ccccc34)cc2)nc(N2CCCC2)n1 | 5.51 | 5.54 |  | 5.66 | 5.26 |  | 5.64 | 5.28 | 5.74 | 5.59 | 6.15 | 6.30 |  |  |
| Cc1cc(Nc2ccc(NC(=O)Cc3c[nH]c4ccccc34)cc2)nc(N2CCCC2)n1 | 5.21 | 5.48 |  | 4.96 | 5.16 | 5.96 | 5.85 | 5.05 | 5.82 | 5.72 | 5.96 | 6.05 |  |  |
| Cc1cc(Nc2ccc(NC(=O)Cc3cccs3)cc2)nc(N2CCCC2)n1 | 4.80 | 5.40 | 5.34 | 4.37 | 4.42 | 5.06 | 5.03 | 4.68 | 5.00 | 4.89 |  | 5.49 |  |  |
| Cc1cc(Nc2ccc(NC(=O)Cc3cc(Cl)nc4ccccc34)cc2)nc(N2CCCC2)n1 | 5.51 | 4.92 | 5.62 | 5.31 | 5.31 | 5.89 | 5.66 | 5.46 | 5.89 | 5.59 | 6.52 | 6.70 |  |  |
